For 24 compounds, RAC results are on record in ChEMBL document CHEMBL1121965, “Nonsteroidal estrogens: synthesis and estrogen receptor binding affinity of derivatives of (3R*,4S*)-3,4-bis(4-hydroxyphenyl)hexane (hexestrol) and (2R*,3S*)-2,3-bis(4-hydroxyphenyl)pentane (norhexestrol) functionalized on the side chain” (J Med Chem, 1982).

The experiment has as its target Estrogen receptor (Ovis aries) (UniProt P49885+Q9TU15). Kind of experiment: The ratio of association constant for estrogen receptor using [3H]estradiol as a tracer, relative to estradiol. The class given is protein assay. The method in brief: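 Competitive binding: lamb uterine cytosol supplied estrogen receptor, [3H]estradiol served as tracer, and free tracer was removed from bound by charcoal-dextran adsorption. Relative association constants were expressed against estradiol set at 100.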

In the case of `CC[C@H](c1ccc(O)cc1)[C@@H](C(N)=O)c1ccc(O)cc1`, the RAC came out at 0.2. The value for `CC[C@H](c1ccc(O)cc1)[C@@H](CC(N)=O)c1ccc(O)cc1` was 0.09. Turning to `CCCCC(=O)[C@@H](c1ccc(O)cc1)[C@H](CC)c1ccc(O)cc1`, the RAC was 81.

As to `CC[C@H](c1ccc(O)cc1)[C@@H](CC(=O)OC)c1ccc(O)cc1`, the RAC stood at 19. The value for `CCC(c1ccc(O)cc1)C(CCO)c1ccc(O)cc1` (centres undefined) was 15; that for `CC[C@H](c1ccc(O)cc1)[C@@H](CC(=O)C[N+]#N)c1ccc(O)cc1` was 2.8; that for `CCCCCOC(=O)C(c1ccc(O)cc1)C(CC)c1ccc(O)cc1` (centres undefined) was 61. Turning to `CC[C@H](c1ccc(O)cc1)[C@@H](CC(C)=O)c1ccc(O)cc1`, the RAC is 21. Consider `CC[C@H](c1ccc(O)cc1)[C@@H](C(=O)C[N+]#N)c1ccc(O)cc1`, for which the RAC came out at 10.9. For `CC[C@H](c1ccc(O)cc1)[C@@H](CBr)c1ccc(O)cc1` the value was 150. The value for `CCCCCNC(=O)C[C@@H](c1ccc(O)cc1)[C@H](CC)c1ccc(O)cc1` was 0.15; that for `CC[C@H](c1ccc(O)cc1)[C@@H](CO)c1ccc(O)cc1` was 8.9; that for `CCC(c1ccc(O)cc1)C(CCF)c1ccc(O)cc1` (centres undefined) was 129. For `CCC(c1ccc(O)cc1)C(CCBr)c1ccc(O)cc1` (centres undefined) the value was 71. Regarding `CCC(c1ccc(O)cc1)C(C(=O)OC)c1ccc(O)cc1` (centres undefined), the RAC is 70. For `CCCCC(=O)C[C@@H](c1ccc(O)cc1)[C@H](CC)c1ccc(O)cc1` the value was 9.4. The value for `CCCCCNC(=O)[C@@H](c1ccc(O)cc1)[C@H](CC)c1ccc(O)cc1` was 0.29. The value for `CC[C@H](c1ccc(O)cc1)[C@@H](CI)c1ccc(O)cc1` was 127; that for `CC[C@H](c1ccc(O)cc1)[C@@H](CC)c1ccc(O)cc1` was 300. `CCC(c1ccc(O)cc1)C(CCI)c1ccc(O)cc1` (centres undefined): the RAC came to 60.

With `CCCCCOC(=O)CC(c1ccc(O)cc1)C(CC)c1ccc(O)cc1` (centres undefined), the RAC is 3.8. For `CC[C@H](c1ccc(O)cc1)[C@@H](C(C)=O)c1ccc(O)cc1` the value was 58; for `CC[C@H](c1ccc(O)cc1)[C@@H](CF)c1ccc(O)cc1`, 129; for `CC[C@H](c1ccc(O)cc1)[C@@H](C)c1ccc(O)cc1`, 137.
